Experimental data taken from ChEMBL document CHEMBL1123074, “Aromatase inhibitors. Synthesis and biological activity of androstenedione derivatives” (J Med Chem, 1985).

Assays:
Aromatase [1] = molecular target: T1, Aromatase (Homo sapiens, UniProt P11511); assay: Percent inhibition of human placental Cytochrome P450 19A1 at 6:1 inhibitor: androstenedione (0.7 uM) ratio
T1 sequence (P11511 whole entry): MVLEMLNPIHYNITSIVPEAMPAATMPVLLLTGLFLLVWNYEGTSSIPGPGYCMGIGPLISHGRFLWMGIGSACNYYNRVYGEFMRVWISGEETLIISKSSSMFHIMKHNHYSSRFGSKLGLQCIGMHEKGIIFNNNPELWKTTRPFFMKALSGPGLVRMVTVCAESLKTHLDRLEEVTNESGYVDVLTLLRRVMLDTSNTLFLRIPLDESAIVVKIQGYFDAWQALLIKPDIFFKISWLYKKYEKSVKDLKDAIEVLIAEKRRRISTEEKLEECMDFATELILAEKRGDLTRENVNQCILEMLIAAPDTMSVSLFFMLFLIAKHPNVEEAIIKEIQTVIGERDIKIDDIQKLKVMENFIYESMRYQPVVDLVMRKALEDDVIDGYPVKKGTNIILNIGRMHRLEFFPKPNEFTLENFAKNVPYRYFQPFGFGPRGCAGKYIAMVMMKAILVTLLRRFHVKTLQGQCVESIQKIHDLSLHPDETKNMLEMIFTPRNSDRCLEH
In short: (§1)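 Human term placental microsomes (0.3-0.9 mg protein) incubated with test compound at stated inhibitor:substrate ratio, [4-14C]androstenedione, 0.7 μM androstenedione and NADPH-generating system (NADP, glucose 6-phosphate, glucose-6-phosphate dehydrogenase) in 0.1 M phosphate buffer pH 7.4, 30 min, 37 °C under oxygen. Stopped with [6,7-3H2]estradiol/estrone recovery markers and carriers; estrogens extracted, TLC-purified, quantified versus control.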

Aromatase [2] = molecular target: T1, Aromatase; assay: Percent inhibition of human placental Cytochrome P450 19A1 at 3:1 inhibitor: androstenedione (0.7 uM) ratio; in short: as §1
Aromatase [3] = molecular target: T1, Aromatase; assay: Percent inhibition of human placental Cytochrome P450 19A1 at 1:1 inhibitor: androstenedione (0.7 uM) ratio; in short: as §1

Compound	Inhibition (Aromatase [1]) [%]	Inhibition (Aromatase [2]) [%]	Inhibition (Aromatase [3]) [%]
COC1=C2CCC3C4CCC(=O)C4(C)CCC3C2(C)CCC1=O (stereo unspecified)	28	7	–
CC12C=CC(=O)C(O)=C1CCC1C2CCC2(C)C(=O)CCC12 (stereo unspecified)	–	84	66
CC12CCC3C(CCC4=C(Cl)C(=O)CCC43C)C1CCC2=O (stereo unspecified)	43	9	–
CC(=O)OC1=C2CCC3C4CCC(=O)C4(C)CCC3C2(C)CCC1=O (stereo unspecified)	–	90	81
C[C@]12C=CC(=O)C=C1C=C[C@@H]1[C@@H]2CC[C@]2(C)C(=O)CC[C@@H]12	–	83	69
C[C@]12CCC(=O)C(O)=C1CC[C@@H]1[C@@H]2CC[C@]2(C)C(=O)CC[C@@H]12 [FORMESTANE]	–	91	89
CC12CCC3C(C=CC4=C(O)C(=O)CCC43C)C1CCC2=O (stereo unspecified)	–	30	8
CC12CCC3C(CC(=O)C4=CC(=O)CCC43C)C1CCC2=O (stereo unspecified)	–	78	–
CC12CCC3C(CCC4=C(OC(=O)CCC(=O)O)C(=O)CCC43C)C1CCC2=O (stereo unspecified)	–	70	–
